Laboratory results taken from publication PMC4183631 (Journal of the American Chemical Society, 2014).
Blank lines part the entries; values can stand above or below the substance they belong to. No end group written: not given here.

How the values were obtained:
bacteria = details: cited from earlier work
S. aureus ATCC 25923 = assay: Antimicrobial activity assay; format: cell-based, Staphylococcus aureus; details: 20 μM peptide, AMA buffer (10 mM sodium phosphate, 1% TSB, pH 7.4), 1 h, 37 °C, colony counting; n = 3
Summary of the method: (§1)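 Strain grown overnight in dextrose-free TSB (37 °C, 16 h), subcultured 1:100 to OD600 ~0.6, washed twice in AMA buffer, set to OD600 0.6, then diluted 1:100. 9 parts culture to 1 part 10× peptide (200 μM stock) or water control; 1 h, 37 °C, 150 rpm. Tenfold dilutions plated on TSB agar, 20 h, 37 °C; 30–200-colony plates counted. Three trials, ≥2 peptide preparations; mean and standard deviation.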

[1] = system: S. Typhimurium ATCC 14028; assay: Antimicrobial activity assay; format: cell-based, Salmonella enterica serovar Typhimurium; details: 20 μM peptide, AMA buffer (10 mM sodium phosphate, 1% TSB, pH 7.4), 1 h, 37 °C, colony counting; n = 3
Summary of the method: as §1, with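 “Cells grown” for “Strain grown”, “OD600 0.5,” for “OD600 0.6,”, “diluted 1:250.” for “diluted 1:100.”, “agar, 15” for “agar, 20”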

[2] = system: L. monocytogenes ATCC 19115; assay: Bacterial agglutination assay; format: cell-based, Listeria monocytogenes; details: for peptide concentration at which the bacteria were agglutinated: 0–20 μM peptide, 50% MHB pH 7.4, 6 h, OD600
Summary of the method: (§2)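 Mid-log bacteria (LB for E. coli, BHI for Listeria), washed, held at OD600 0.25 in 50% MHB pH 7.4. Mixed 9:1 with 10× peptide (50, 100, 200 μM stocks) or water in a cuvette; OD600 read over time. At 6 h, for 20 μM samples, supernatant and agglutinate resuspended in fresh 50% MHB were serially diluted and plated (37 °C; LB agar 15 h, BHI agar 20 h). Three trials; mean ± SD.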

[3] = system: L. monocytogenes ATCC 19115; assay: Antimicrobial activity assay; format: cell-based, Listeria monocytogenes; details: 20 μM peptide, AMA buffer (10 mM sodium phosphate, 1% TSB, pH 7.4), 1 h, 37 °C, colony counting; n = 3
Summary of the method: as §1, with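 “in BHI” for “in dextrose-free TSB”, “OD600 0.5,” for “OD600 0.6,”, “diluted 1:500.” for “diluted 1:100.”, “on BHI” for “on TSB”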

E. coli ATCC 25922 [4] = assay: Bacterial agglutination assay; format: cell-based, Escherichia coli; details: for peptide concentration at which the bacteria were agglutinated: 0–20 μM peptide, 50% MHB pH 7.4, 6 h, OD600
Summary of the method: as §2

[5] = Sedimentation velocity analytical ultracentrifugation; format: physicochemical; details: lowest possible rotor speed (3000 rpm); white coat on the AUC cell
E. coli ATCC 25922 [6] = assay: Antimicrobial activity assay; format: cell-based, Escherichia coli; details: 20 μM peptide, AMA buffer (10 mM sodium phosphate, 1% TSB, pH 7.4), 1 h, 37 °C, colony counting; n = 3
Summary of the method: as §1, with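 “Cells grown” for “Strain grown”, “OD600 0.5,” for “OD600 0.6,”, “diluted 1:250.” for “diluted 1:100.”, “agar, 15” for “agar, 20”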

[7] = biological target: HD6 F29A mutant, oxidized form (human); assay: AUC
[8] = 20 μM peptide, 6 h, bacterium not given
[9] = 20 μM peptide, bacterial culture 10^8 CFU/mL in cuvette
[10] = 20 μM peptide, 6 h, mean ± SDM, n = 3

Substance: ATCYCRTGRCATRESLSGVCEISGRLYRLCCR (also: bicyclic or more (positions not given here)) [HD5, reference compound]
antibacterial activity in vitro (bacteria): broad-spectrum antibacterial activity

Substance: AFTCHCRR-SCYSTEYSYGTCTVMGINHRFCCL (bicyclic or more) [HD6, Human α-defensin 6]
antibacterial activity (S. aureus ATCC 25923): neither HD6 nor the mutants exhibit significant antibacterial activity | antibacterial activity in vitro (bacteria): negligible antibacterial activity | antibacterial activity [1]: neither HD6 nor the mutants exhibit significant antibacterial activity | CFU/mL of the resuspension following agitation [2, 8]: comparable to that of the untreated control | log reduction in CFU/mL of the supernatant relative to the bacteria-only control [2, 8]: ca. 1.3 fold log | time for clumps to sediment to the bottom of the cuvette and clarify the medium [2, 9]: ~2 h | time to bacterial clumping observed by the eye after mixing [2, 9]: ≤ 5 min | antibacterial activity [3]: neither HD6 nor the mutants exhibit significant antibacterial activity | CFU/mL of the resuspension following agitation (E. coli ATCC 25922 [4]; [8]): comparable to that of the untreated control | log reduction in CFU/mL of the supernatant relative to the bacteria-only control (E. coli ATCC 25922 [4]; [8]): ca. 1.3 fold log | time for clumps to sediment to the bottom of the cuvette and clarify the medium (E. coli ATCC 25922 [4]; [9]): ~2 h | time to bacterial clumping observed by the eye after mixing (E. coli ATCC 25922 [4]; [9]): ≤ 5 min | time within which the peptide sedimented (rapid peptide aggregation) [5]: ≤ 15 min | antibacterial activity (E. coli ATCC 25922 [6]): neither HD6 nor the mutants exhibit significant antibacterial activity

stoichiometry N [7]: 2
Substance: HD6 F29A mutant, oxidized form (peptide)

Substance: V22T (AFTCHCRRSCYSTEYSYGTCTTMGINHRFCCL; disulfide (positions not given here); ends not checked; UniProt Q01524 69-100, looked up, variant V22T)
peptide concentration at which the bacteria were agglutinated [2]: ≥ 10 µM | CFU/mL reduction of the supernatant, in words [2, 10]: smaller decrease in CFU/mL for the supernatant | peptide concentration at which the bacteria were agglutinated (E. coli ATCC 25922 [4]): ≥ 10 µM | CFU/mL reduction of the supernatant, in words (E. coli ATCC 25922 [4]; [10]): smaller decrease in CFU/mL for the supernatant

Substance: H27W (AFTCHCRRSCYSTEYSYGTCTVMGINWRFCCL; disulfide (positions not given here); ends not checked; UniProt Q01524 69-100, looked up, variant H27W)
peptide concentration at which the bacteria were agglutinated [2]: ≥ 10 µM | peptide concentration at which the bacteria were agglutinated (E. coli ATCC 25922 [4]): ≥ 10 µM

Substance: I25T (AFTCHCRRSCYSTEYSYGTCTVMGTNHRFCCL; disulfide (positions not given here); ends not checked; UniProt Q01524 69-100, looked up, variant I25T)
peptide concentration at which the bacteria were agglutinated [2]: ≥ 10 µM | peptide concentration at which the bacteria were agglutinated (E. coli ATCC 25922 [4]): ≥ 10 µM
